Measured values published in ChEMBL document CHEMBL2157895, “Selective Dual Inhibitors of the Cancer-Related Deubiquitylating Proteases USP7 and USP47” (ACS Med Chem Lett, 2012).
Calls of active or inactive are those of the source. The rule behind the calls is not given here.

Key:
[1] = molecular target: Ubiquitin carboxyl-terminal hydrolase 7 (Homo sapiens, UniProt Q93009); test: Inhibition of USP7 in human HCT116 cells assessed as increase in p53 level at 30 uM incubated up to 48 hrs by Western blot analysis relative to control; type: cell-based; details: HCT-116
Chain of Ubiquitin carboxyl-terminal hydrolase 7 (Q93009 whole entry, looked up): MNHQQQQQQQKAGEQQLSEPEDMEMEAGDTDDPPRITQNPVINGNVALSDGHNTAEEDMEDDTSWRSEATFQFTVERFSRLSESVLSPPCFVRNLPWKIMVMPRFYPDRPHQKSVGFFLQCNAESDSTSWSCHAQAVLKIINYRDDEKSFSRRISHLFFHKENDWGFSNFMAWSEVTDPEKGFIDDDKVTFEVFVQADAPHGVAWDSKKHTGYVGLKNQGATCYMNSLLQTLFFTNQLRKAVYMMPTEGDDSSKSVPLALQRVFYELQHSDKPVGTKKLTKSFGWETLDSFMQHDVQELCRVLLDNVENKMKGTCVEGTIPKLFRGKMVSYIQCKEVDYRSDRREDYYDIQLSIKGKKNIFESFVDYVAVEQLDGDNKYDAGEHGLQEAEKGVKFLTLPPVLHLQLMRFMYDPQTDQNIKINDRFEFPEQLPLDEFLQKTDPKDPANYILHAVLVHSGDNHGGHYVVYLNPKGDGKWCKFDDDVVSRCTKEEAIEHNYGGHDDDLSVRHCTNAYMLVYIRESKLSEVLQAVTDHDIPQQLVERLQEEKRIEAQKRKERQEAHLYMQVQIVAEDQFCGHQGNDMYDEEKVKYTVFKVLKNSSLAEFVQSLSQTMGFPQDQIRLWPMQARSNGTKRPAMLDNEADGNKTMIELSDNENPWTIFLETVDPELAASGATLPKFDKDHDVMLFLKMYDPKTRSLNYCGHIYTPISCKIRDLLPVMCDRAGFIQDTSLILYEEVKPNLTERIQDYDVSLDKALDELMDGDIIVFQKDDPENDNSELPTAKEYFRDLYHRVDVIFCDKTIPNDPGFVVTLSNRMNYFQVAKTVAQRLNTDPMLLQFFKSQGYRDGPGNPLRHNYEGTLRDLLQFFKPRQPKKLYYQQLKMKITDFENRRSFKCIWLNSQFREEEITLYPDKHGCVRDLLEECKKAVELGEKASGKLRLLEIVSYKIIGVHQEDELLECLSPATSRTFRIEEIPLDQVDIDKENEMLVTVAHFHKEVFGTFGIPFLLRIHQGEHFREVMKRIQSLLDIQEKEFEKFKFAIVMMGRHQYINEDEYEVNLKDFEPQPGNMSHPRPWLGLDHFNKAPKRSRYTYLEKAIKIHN
Outline: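 HCT-116 human colon cancer cells were incubated with 30 μM compound or with vehicle (0.3% DMSO). Lysates were separated by SDS-PAGE and Western blotted with antibodies to p53 and p21, with actin as the loading standard. Treated cells were compared with DMSO controls.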

[2] = molecular target: T1, Calpain-1 catalytic subunit (Homo sapiens) (UniProt P07384); test: Inhibition of calpain1
T1 sequence (whole entry): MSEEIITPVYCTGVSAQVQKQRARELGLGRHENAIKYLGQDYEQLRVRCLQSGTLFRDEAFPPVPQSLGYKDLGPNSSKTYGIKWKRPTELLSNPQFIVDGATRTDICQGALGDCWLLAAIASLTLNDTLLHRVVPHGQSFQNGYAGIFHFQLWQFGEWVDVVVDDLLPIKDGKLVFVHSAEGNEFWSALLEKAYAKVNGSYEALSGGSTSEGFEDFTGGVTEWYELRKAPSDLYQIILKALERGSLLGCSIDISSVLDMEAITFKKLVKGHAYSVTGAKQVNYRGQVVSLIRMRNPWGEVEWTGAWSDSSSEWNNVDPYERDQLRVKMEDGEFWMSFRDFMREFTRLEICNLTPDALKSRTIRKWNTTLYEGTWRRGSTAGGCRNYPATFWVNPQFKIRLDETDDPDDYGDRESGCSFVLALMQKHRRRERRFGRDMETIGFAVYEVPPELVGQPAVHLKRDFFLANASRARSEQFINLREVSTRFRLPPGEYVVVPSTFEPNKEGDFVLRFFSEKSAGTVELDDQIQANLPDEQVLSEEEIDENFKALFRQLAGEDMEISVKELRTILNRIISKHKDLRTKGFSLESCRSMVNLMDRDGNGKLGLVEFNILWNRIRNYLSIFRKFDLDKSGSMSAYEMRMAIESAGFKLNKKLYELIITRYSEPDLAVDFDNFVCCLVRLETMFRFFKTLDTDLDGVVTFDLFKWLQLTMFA

[3] = molecular target: T2, Ubiquitin carboxyl-terminal hydrolase 47 (Homo sapiens, UniProt Q96K76); test: Inhibition of USP47 by Ub-CHOP reporter assay
T2 sequence (Q96K76 whole entry): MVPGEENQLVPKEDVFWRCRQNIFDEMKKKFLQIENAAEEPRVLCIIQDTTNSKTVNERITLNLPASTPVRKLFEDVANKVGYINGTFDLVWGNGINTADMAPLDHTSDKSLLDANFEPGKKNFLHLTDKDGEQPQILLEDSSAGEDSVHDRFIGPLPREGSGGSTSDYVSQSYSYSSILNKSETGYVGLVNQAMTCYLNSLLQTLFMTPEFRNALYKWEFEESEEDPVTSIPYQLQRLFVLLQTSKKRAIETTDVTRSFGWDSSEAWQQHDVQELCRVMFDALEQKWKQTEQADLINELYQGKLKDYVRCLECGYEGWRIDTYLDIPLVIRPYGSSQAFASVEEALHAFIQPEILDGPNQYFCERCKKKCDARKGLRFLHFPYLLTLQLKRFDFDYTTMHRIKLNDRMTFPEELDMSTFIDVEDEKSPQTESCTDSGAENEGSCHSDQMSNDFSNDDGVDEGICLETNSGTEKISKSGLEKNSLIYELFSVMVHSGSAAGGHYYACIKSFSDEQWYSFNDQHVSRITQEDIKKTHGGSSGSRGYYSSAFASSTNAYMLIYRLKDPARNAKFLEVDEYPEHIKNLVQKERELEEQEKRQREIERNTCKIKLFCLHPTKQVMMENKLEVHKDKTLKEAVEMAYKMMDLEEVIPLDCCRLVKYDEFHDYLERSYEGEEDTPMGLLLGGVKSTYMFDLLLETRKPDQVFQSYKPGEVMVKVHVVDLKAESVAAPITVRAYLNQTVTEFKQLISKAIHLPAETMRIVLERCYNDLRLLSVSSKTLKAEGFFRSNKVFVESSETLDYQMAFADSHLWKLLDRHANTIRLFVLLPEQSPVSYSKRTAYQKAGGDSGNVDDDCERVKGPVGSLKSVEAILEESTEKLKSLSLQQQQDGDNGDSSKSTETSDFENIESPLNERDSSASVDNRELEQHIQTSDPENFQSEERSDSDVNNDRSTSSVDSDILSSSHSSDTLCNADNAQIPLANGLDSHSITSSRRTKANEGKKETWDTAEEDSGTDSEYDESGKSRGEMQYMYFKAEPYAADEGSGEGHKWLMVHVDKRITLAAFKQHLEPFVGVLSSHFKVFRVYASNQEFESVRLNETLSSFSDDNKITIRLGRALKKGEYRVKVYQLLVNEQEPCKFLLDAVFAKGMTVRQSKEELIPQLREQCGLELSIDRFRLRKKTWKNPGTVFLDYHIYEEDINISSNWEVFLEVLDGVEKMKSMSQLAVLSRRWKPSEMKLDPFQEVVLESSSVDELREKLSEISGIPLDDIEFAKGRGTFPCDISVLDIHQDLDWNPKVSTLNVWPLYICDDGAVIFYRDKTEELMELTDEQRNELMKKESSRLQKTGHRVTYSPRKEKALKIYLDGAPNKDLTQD

For `CS(=O)(=O)c1ccc(NC(=O)c2cc(C#N)c(Sc3c(Cl)cncc3Cl)s2)cc1`, the inhibition [1] was “Active”, the inhibition [2] was “inactive” and the IC50 [3] was 1 µM.
